16 compounds from ChEMBL document CHEMBL1944596, “7,8-dichloro-1-oxo-β-carbolines as a versatile scaffold for the development of potent and selective kinase inhibitors with unusual binding modes” (J Med Chem, 2012) can be followed below.

In test [1] the target is T1, Serine/threonine-protein kinase haspin (Homo sapiens) (UniProt Q8TF76).
T1 sequence (whole entry): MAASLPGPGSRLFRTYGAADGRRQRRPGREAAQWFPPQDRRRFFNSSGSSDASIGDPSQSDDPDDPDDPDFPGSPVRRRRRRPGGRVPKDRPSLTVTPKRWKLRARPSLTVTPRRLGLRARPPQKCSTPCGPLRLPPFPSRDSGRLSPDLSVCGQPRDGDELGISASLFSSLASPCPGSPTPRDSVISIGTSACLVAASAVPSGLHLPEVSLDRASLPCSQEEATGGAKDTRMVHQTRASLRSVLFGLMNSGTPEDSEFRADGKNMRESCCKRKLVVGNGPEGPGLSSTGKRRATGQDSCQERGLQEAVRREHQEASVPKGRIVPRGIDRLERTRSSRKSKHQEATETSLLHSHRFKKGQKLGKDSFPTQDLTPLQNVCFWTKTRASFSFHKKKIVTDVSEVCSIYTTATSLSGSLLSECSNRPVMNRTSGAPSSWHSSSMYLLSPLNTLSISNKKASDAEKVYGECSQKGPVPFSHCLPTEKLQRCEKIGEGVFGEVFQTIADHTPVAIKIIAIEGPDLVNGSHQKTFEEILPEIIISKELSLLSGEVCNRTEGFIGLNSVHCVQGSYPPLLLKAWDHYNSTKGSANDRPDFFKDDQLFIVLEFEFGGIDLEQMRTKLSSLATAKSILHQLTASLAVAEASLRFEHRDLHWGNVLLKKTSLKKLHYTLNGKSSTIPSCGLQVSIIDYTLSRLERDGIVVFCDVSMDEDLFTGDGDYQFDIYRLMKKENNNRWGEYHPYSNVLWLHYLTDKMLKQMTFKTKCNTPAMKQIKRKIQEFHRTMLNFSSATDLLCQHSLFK
The experiment in a line: Binding affinity to Haspin assessed as change in thermal denaturation at 10 uM by thermal stability shift assay. In a few lines:
(§1)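 Each compound was screened across a kinase panel by thermal stability shift assay. The read-out was the shift in protein melting temperature (ΔTm, in °C) relative to the unliganded kinase. A ΔTm of 4.0 °C served as the hit cutoff.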

Test [2] deals with T2, Serine/threonine-protein kinase PLK4 (Homo sapiens) (UniProt O00444).
T2 sequence (whole entry): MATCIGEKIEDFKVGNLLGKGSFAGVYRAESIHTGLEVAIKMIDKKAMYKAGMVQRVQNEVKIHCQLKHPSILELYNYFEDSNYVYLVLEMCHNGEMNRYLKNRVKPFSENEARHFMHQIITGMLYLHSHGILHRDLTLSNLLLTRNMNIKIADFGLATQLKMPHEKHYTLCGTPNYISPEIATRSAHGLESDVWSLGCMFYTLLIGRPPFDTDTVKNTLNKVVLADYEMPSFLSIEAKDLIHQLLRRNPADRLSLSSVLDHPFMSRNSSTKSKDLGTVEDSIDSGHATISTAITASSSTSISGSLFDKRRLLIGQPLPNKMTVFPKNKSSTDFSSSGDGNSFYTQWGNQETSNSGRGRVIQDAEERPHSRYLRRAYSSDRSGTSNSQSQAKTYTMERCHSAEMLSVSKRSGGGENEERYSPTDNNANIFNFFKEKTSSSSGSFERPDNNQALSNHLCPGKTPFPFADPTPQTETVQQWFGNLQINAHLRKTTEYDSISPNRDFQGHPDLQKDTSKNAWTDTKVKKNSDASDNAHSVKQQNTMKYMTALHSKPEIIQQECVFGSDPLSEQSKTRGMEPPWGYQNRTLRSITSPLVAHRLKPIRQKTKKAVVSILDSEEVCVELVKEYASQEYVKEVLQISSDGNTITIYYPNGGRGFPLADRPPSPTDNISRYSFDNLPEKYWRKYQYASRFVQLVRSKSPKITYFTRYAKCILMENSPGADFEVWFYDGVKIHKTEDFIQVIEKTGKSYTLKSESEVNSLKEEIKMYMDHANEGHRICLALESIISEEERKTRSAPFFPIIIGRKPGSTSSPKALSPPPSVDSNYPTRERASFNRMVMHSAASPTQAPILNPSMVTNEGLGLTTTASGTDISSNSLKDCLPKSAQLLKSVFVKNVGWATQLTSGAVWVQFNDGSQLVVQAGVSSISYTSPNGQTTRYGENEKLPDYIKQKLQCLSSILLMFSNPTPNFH
The experiment in a line: Binding affinity to PLK4 assessed as change in thermal denaturation at 10 uM by thermal stability shift assay. In short, it runs like this: as §1

Test [3] concerns the target Casein kinase II subunit alpha' (Homo sapiens) (UniProt P19784). The experiment in a line: Binding affinity to CK2alpha2 assessed as change in thermal denaturation at 10 uM by thermal stability shift assay. In short, it runs like this:
as §1

Test [4] has as its target Ribosomal protein S6 kinase alpha-1 (Homo sapiens) (UniProt Q15418). The experiment in a line: Binding affinity to RSK1 assessed as change in thermal denaturation at 10 uM by thermal stability shift assay.
Test [5] has as its target TGF-beta receptor type-2 (Homo sapiens) (UniProt P37173). In words: Binding affinity to TGFBR2 assessed as change in thermal denaturation at 10 uM by thermal stability shift assay. In a few lines:
as §1

Chain of Ribosomal protein S6 kinase alpha-1 (Homo sapiens) (Q15418 whole entry, looked up): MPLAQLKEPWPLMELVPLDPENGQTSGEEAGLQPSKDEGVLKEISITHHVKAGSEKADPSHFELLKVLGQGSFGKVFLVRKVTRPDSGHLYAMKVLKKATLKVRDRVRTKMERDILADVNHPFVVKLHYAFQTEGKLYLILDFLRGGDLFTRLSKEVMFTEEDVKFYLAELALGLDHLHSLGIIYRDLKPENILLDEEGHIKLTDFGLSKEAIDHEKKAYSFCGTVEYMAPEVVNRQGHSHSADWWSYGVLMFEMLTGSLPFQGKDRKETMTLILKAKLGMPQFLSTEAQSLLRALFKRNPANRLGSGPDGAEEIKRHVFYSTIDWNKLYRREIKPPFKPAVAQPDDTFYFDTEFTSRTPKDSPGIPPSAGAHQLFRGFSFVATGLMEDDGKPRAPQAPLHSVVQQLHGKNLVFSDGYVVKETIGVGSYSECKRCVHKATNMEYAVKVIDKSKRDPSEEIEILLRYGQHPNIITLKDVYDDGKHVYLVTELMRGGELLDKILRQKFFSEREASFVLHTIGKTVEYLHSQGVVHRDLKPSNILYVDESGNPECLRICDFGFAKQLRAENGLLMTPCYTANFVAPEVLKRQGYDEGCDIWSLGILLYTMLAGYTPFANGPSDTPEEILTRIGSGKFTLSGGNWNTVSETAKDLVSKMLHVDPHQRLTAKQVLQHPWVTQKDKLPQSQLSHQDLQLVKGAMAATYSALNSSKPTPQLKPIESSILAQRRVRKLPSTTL
Chain of Casein kinase II subunit alpha' (Homo sapiens) (P19784 whole entry, looked up): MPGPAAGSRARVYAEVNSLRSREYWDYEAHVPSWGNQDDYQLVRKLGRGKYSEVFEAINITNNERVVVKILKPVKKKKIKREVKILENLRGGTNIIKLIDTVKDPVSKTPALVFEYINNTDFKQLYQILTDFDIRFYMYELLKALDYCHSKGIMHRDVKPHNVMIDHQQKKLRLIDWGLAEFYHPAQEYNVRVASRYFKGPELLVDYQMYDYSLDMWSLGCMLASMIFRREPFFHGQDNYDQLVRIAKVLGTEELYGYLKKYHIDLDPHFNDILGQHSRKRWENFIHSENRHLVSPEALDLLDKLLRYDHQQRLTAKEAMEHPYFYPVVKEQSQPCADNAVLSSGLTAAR
Chain of TGF-beta receptor type-2 (Homo sapiens) (P37173 whole entry): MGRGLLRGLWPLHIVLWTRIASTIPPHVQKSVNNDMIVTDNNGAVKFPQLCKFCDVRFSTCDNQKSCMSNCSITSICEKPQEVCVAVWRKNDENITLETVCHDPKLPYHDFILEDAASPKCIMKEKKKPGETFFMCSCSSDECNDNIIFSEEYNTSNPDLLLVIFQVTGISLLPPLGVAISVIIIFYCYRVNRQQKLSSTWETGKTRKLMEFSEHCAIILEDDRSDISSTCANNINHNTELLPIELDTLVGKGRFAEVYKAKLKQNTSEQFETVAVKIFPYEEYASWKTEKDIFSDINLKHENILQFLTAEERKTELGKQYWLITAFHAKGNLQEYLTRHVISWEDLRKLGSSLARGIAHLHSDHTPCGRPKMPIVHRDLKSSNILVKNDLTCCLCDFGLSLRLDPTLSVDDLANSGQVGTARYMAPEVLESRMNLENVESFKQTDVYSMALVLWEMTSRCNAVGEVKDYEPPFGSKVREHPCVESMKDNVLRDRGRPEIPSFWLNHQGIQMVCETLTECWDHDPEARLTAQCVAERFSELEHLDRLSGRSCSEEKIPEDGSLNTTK

Turning to `Cn1c2c(c3ccc(Cl)c(Cl)c31)C(C#N)C1(CCN(C(=O)OC(C)(C)C)CC1)NC2=O` (racemic), the ΔTm (in general, the change in melting temperature against a reference sample) was 0.3 °C in test [1], 0.1 °C in test [2], 0.3 °C in test [3] and 0 °C in test [4].
Regarding `Cn1c2c(c3ccc(Cl)c(Cl)c31)C(C#N)C(C)(C)NC2=O` (configuration not stated), the ΔTm worked out at 0.9 °C in test [1]; 5.1 °C in test [2]; 8.1 °C in test [5]; 2.1 °C in test [3]; 1.8 °C in test [4].
As for `CC(=O)NCC1c2c(n(C)c3c(Cl)c(Cl)ccc23)C(=O)NC1(C)C` (racemic), the ΔTm was found to be 0.3 °C in test [1]; 1 °C in test [2]; 1.5 °C in test [5]; 1 °C in test [3]; 0.7 °C in test [4].
In the case of `CCN1CCC2(CC1)NC(=O)c1c(c3ccc(Cl)c(Cl)c3n1C)C2C#N` (racemic), the ΔTm in test [1] was 2.6 °C; in test [2], 3.2 °C; in test [5] it was 0.3 °C; in test [3], 1.8 °C; in test [4] it was 0 °C.
For `Cn1c2c(Cl)c(Cl)ccc2c2cc[nH]c(=O)c21` the same measures were 3.4 °C, 1.7 °C, 10.1 °C, 2 °C and 4.6 °C.
For `Cn1c2c(Cl)c(Cl)ccc2c2cn[nH]c(=O)c21` the same measures were 3.2 °C, 1.5 °C, 10.4 °C, 2.1 °C and 1.7 °C.
With `Cn1c2c(c3ccc(Cl)c(Cl)c31)C(C#N)C1(CCCC1)NC2=O` (configuration not stated), the thermal shift (ΔTm) in test [1] stood at 0.1 °C; in test [2], 2.5 °C; in test [5] it was 2.2 °C; in test [3] it was 1 °C; in test [4], 0.5 °C.
For the compound `N#CC1c2c([nH]c3c(Cl)c(Cl)ccc23)C(=O)NC12CCCCC2` (racemic), the ΔTm in test [1] was 0 °C; in test [2] it was 1.3 °C; in test [3], 1.2 °C; in test [4], 0.4 °C.
As to `Cn1c2c(Cl)c(Cl)ccc2c2cc(N)[nH]c(=O)c21`, the ΔTm in test [1] came out at 2.7 °C; in test [2], 2 °C; in test [5] it was 7.9 °C; in test [3] it was 3 °C; in test [4] it was 3.1 °C.
`CCC1(CC)NC(=O)c2c(c3ccc(Cl)c(Cl)c3n2C)C1C#N` (configuration not stated): the ΔTm in test [1] worked out at 0.4 °C; in test [2] it was 4.6 °C; in test [5] it was 5 °C; in test [3] it was 1 °C; in test [4], 0.5 °C.
The matching figures for `CC1(C)NC(=O)c2[nH]c3c(Cl)c(Cl)ccc3c2C1C#N` (configuration not stated): 0.3 °C, 1.7 °C, 6.8 °C, 1.9 °C and 1.4 °C.
With `Cn1c2c(c3ccc(Cl)c(Cl)c31)C(CN)C(C)(C)NC2=O` (racemic), the shift in melting temperature (ΔTm) in test [1] worked out at 1.8 °C; in test [2] it was 2.7 °C; in test [5] it was 3 °C; in test [3], 0.5 °C; in test [4], 0.4 °C.
With `Cn1c2c(c3ccc(Cl)c(Cl)c31)C(C#N)C1(CCNCC1)NC2=O` (racemic), the shift in melting temperature (ΔTm) in test [1] was 5.6 °C; in test [2] it was 6.8 °C; in test [3] it was 4.2 °C; in test [4], 1 °C.
With `CN1CCC2(CC1)NC(=O)c1c(c3ccc(Cl)c(Cl)c3n1C)C2C#N` (racemic), the ΔTm was found to be 3.4 °C in test [1]; 3.3 °C in test [2]; 1.1 °C in test [5]; 2.7 °C in test [3]; 0.5 °C in test [4].
For the compound `Cn1c2c(c3ccc(Cl)c(Cl)c31)C(C#N)C1(CCOCC1)NC2=O` (configuration not stated), the ΔTm is 1.1 °C in test [1]; 2.7 °C in test [2]; 2.6 °C in test [5]; 1 °C in test [3]; 0.6 °C in test [4].
On to `Cn1c2c(c3ccccc31)C(C#N)C(C)(C)NC2=O` (configuration not stated), for which the ΔTm came out at 1.7 °C in test [1]; 0.9 °C in test [2]; 2.9 °C in test [5]; 0.7 °C in test [3]; 0.4 °C in test [4].
